Screening results (PubChem)
An excerpt weighted towards active compounds, which were near 3.7% of everything screened.
KCNQ1 pot – human KCNQ1 channel potentiation or activation. B-score at 10 µM. hit rate 0.35% among 310,000. P51787. CHO-K1 KCNQ1, thallium flux FluxOR fluorescence; hits give high values;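 active = fluorescence ratio B-score, a plate-corrected score, at least three library SD, with initial intensity B-score within 5 SD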
Target sequence (P51787 whole entry, looked up): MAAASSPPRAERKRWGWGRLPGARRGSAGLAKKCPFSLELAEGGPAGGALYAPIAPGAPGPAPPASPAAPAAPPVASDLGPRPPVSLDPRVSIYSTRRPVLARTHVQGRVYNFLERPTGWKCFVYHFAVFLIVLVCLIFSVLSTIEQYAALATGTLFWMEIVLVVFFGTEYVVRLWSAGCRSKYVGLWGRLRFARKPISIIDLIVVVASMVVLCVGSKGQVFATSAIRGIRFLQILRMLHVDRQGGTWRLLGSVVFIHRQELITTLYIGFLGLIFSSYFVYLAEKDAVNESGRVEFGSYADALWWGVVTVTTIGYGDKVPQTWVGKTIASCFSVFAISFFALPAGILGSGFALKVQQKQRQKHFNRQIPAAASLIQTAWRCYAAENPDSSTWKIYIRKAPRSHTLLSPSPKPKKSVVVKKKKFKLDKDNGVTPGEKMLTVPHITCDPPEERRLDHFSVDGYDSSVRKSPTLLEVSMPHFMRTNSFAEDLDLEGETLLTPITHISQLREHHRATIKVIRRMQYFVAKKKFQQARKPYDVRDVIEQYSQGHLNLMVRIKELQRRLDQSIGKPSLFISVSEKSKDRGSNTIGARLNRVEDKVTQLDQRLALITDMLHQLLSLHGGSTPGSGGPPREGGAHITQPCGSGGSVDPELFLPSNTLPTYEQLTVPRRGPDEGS
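System: Stable KCNQ1 CHO-K1 line | Incubation: 90 min dye loading and 20 min compound exposure, both at room temperature | Measure: Ratio B score | Medium: Assay buffer for compound exposure, DMSO matched across wells | Compound dosing: Single-concentration screen | Probe or stimulus: K+/Tl+ depolarizing stimulus | Measured by: Kinetic FluxOR fluorescence, 10 s baseline plus 110 s post-stimulus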
KCNK9 block – human KCNK9 channel inhibition; B-score at 10 µM; HEK293 KCNK9, FluxOR thallium flux fluorescence; hits give low values; hit rate 1.2% among 310,000; AID 488922; Q9NPC2;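 active = ratio B-score over 3 SD below the library mean, with starting fluorescence within 5 SD of its mean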;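 also: negative B-score means less thallium flux so channel inhibition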
KCNQ1 block – blocks the human KCNQ1 potassium channel | P51787 | CHO-K1 KCNQ1, FluxOR thallium flux fluorescence; hits give high values | B-score at 10 µM | hit rate 1.3% among 310,000;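 active = compounds whose thallium flux B-score, printed positive for inhibition, exceeds three library SD while starting fluorescence stays within three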;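 also: channel opened by potassium depolarization with thallium stimulus after 20 min compound exposure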
KCNK3 block – human KCNK3 channel inhibition, primary screen | CHO-KCNK3 thallium flux, FluxOR fluorescence; hits give low values | B-score at 10 µM | AID 602410 | O14649 | hit rate 0.84% among 340,000;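 active = B-score under library mean minus 4 SD, starting fluorescence ratio at most library mean plus 5 SD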;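 also: more negative B-score means stronger inhibition of thallium flux through KCNK3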
hERG protect – hERG (human) protection from proarrhythmic block. AID 1511. CHO-hERG, FluxOR thallium flux, dofetilide IC70 present. hit rate 0.51% among 310,000. activation (rescue from dofetilide block), less the hit threshold, % at 10 µM;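 active = activation above the mean of controls blocked by dofetilide plus 5 SD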;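 also: thallium influx through hERG after potassium depolarization seen as dye fluorescence rise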
Kir21 inh – inhibitors of mouse Kir2.1 inward-rectifier potassium channel; P35561; B-score at 10 µM; HEK293-Kir2.1, FluxOR thallium flux fluorescence; hits give low values; hit rate 0.85% among 310,000;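 active = fluorescence ratio B-score at or below minus 3 SD of library scores, with starting-brightness B-score within 2 SD, cut at about -4.2 in these data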;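 also: channel flux triggered by added potassium and thallium sulfate stimulus; B-score of peak minus minimum fluorescence over baseline after thallium stimulus; more negative B-score means stronger Kir2.1 block with less thallium influx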
Hits are given with their value; i = inactive; nt = no result shown.

SMILES	KCNQ1 pot	KCNK9 block	KCNQ1 block	KCNK3 block	hERG protect	Kir21 inh
COc1ccc(S(=O)(=O)N(C)c2ccccc2)c2cccnc12	i	i	i	i	i	-5.1
Cc1ccc(C)c(SCC(=O)N(C)C2CCS(=O)(=O)C2)c1 (stereo not drawn)	nt	nt	nt	i	nt	nt
CC(C)(C)OC(=O)N1CCC(CNC(=O)c2ccc(F)cc2)CC1	i	i	i	i	i	i
Nc1nc(F)cc(NCc2ccccc2)n1	i	i	i	i	i	i
c1cncc(-c2nnc(-c3ccco3)o2)c1	i	i	i	i	6.3	i
Nn1c(SCC(=O)Nc2ccc(F)cc2)nnc1C1CCCCC1	i	i	i	i	4.9	i
CCn1c(SCc2cccc(C(=O)O)c2)nnc1-c1ccccc1	i	i	i	i	i	i
O=C(O)CCC(=O)Nc1cccc(-c2nc3ccccc3o2)c1	i	i	i	i	i	i
CCOC(=O)N1CCC(NC(=O)c2cc(COc3ccccc3SC)on2)CC1	i	i	i	i	i	i
COC(=O)C1=C(C)N(Cc2ccccc2)C(=NCc2cccc(C(F)(F)F)c2)N[C@H]1c1cccc(F)c1	i	i	i	i	i	-5.6
CC(NCCC(c1ccccc1)c1ccccc1)c1ccccc1 (stereo not drawn)	i	i	i	i	i	-6.4
CCC(=O)Nc1cccc(-c2csc(-c3ccccc3)n2)c1	i	-7.44	i	i	i	i
CCOC(=O)CC(=O)NC1(Cc2ccc(O)cc2)CCCCC1	i	i	i	i	i	i
COCCN(C(=O)CCc1nnc(Cc2c[nH]c3ccccc23)o1)C(C)C	i	i	i	i	i	i
COCCN(C(=O)COC(=O)COc1ccc(Cl)c(C)c1)c1c(N)n(Cc2ccccc2)c(=O)[nH]c1=O	i	i	i	i	i	i
COc1ccc(-c2n[nH]c(C(F)(F)F)c2-c2cc3ccccc3o2)c(O)c1	i	i	8	i	i	i
O=C(NC1CC1)C1=C[C@@H](c2csc3ccccc23)C[C@@H](OCc2ccc(CO)cc2)O1	i	i	i	i	i	i
O=S(=O)(c1ccc(Cl)c(Cl)c1)c1snnc1-c1ccccc1	i	i	i	i	i	-4.25
COc1ccc(CC(=O)Nc2ccccc2N2CCCCC2)cc1OC	i	i	i	i	i	-6.19
O=C(Nc1cccc(Cl)c1)N1CCN2C(=O)c3ccccc3C12c1ccccc1 (stereo not drawn)	i	i	11	i	i	i
O=[N+]([O-])c1ccc(NN=Cc2ccc3c(c2)OCO3)nc1	nt	nt	nt	i	nt	nt
Cc1ccc(S(=O)(=O)N(C)C[C@H]2Oc3ccc(NC(=O)Nc4c(C)noc4C)cc3CC(=O)N([C@@H](C)CO)C[C@@H]2C)cc1	nt	nt	nt	i	nt	nt
CC(C)(C)c1cc(CP(=O)(c2ccccc2)c2ccccc2)cc(C(C)(C)C)c1O	i	i	6	i	i	i
CC1CCN(S(=O)(=O)c2cc3c4c(c2)C(C)C(=O)N4CCC3)CC1 (stereo not drawn)	i	i	i	i	i	i
C/C(=N/NC(=O)c1nnn(-c2nonc2N)c1COc1ccccc1)c1ccccc1	i	i	i	i	i	i
SMILES	KCNQ1 pot	KCNK9 block	KCNQ1 block	KCNK3 block	hERG protect	Kir21 inh
COc1ccc(C(=O)N/N=C(\N)c2cc3ccccc3oc2=O)cc1	i	i	i	i	i	i
CCn1c(SCc2ccc(Cl)cc2)nnc1-c1ccccc1	i	i	i	i	i	-5.3
CC(=O)C1=C(c2cccc([N+](=O)[O-])c2)N(C(C)=O)n2c(C)nnc2S1	i	i	7	i	i	i
Cc1cc(C)nc(SCC(=O)NC2CCCCC2C)n1 (stereo not drawn)	i	i	i	i	i	i
COc1ccc(NC(=O)c2oc3ccccc3c2NC(=O)c2ccco2)c(OC)c1	i	-7.8	i	i	i	i
COc1ccc(-n2ncc3c2CC(C)(C)CC3NC(=O)Cc2nonc2C)cc1 (stereo not drawn)	i	i	i	i	i	i
COc1cccc(C(C[N+](=O)[O-])c2c(C)[nH]n(-c3ccccc3)c2=O)c1 (stereo not drawn)	i	i	8	i	i	-13
O=C(CN1C(=O)c2cccnc2Oc2ccc(Cl)cc21)Nc1ccccc1F	i	-6.8	i	i	i	i
COc1ccccc1N1CCN(CCCN2C(=O)C3CCCN3C2=O)CC1 (stereo not drawn)	nt	nt	nt	i	nt	nt
CCCCn1c(N)c(C(=S)NC(=O)CC(C)(C)C)c(=O)n(C)c1=O	18	i	i	i	24.7	i
CCOc1ccc(-c2ccc3nnc(SCC(=O)NCC4CCCO4)n3n2)cc1 (stereo not drawn)	i	i	i	i	i	i
Cc1nn(-c2ccccc2)c(Cl)c1/C=C1\SC(=S)NC1=O	28	i	i	i	19	i
Cc1ccc2[nH]c(=O)c(CN(Cc3ccccc3)C(=S)NCCCN(C)C)cc2c1	i	i	i	i	i	-4.7
CCS(=O)(=O)n1nc(-c2ccc(Cl)cc2)nc1SCc1ccccc1	i	i	10	nt	i	i
COc1cc(-c2cc(N)n(S(=O)(=O)c3ccc(F)cc3)n2)cc(OC)c1OC	i	i	i	i	i	i
COc1ccccc1NC(=O)CSC1=NC(=O)C(Cc2ccccc2)C(=O)N1 (stereo not drawn)	i	i	i	i	i	i
COc1cc(/C=C2/OC(=O)c3cc([N+](=O)[O-])ccc32)cc(OC)c1OC	i	i	i	i	10.8	i
O=C(NCc1ccco1)c1cc2sccc2n1Cc1ccccc1	i	-6.94	i	i	i	i
COc1ccc(CN(C)C(=O)c2cccc(Oc3ccccc3)c2)c(OC)c1OC	i	i	i	i	i	-4.87
COCc1c(C(=O)N/N=C/c2cccc3ccccc23)nnn1-c1nonc1N	i	i	i	i	i	i
CCOc1ccccc1C(=O)NC(C(=O)N(C)Cc1ccc2c(c1)OCO2)C(C)C (stereo not drawn)	nt	nt	nt	-9.2	nt	nt
CCCCn1c(N)c(N(CCOC)C(=O)COc2ccc(OCC)cc2)c(=O)[nH]c1=O	i	i	i	i	i	i
O=C(Nc1nc(-c2ccccc2)c(-c2ccccc2)s1)c1ccc(S(=O)(=O)N2CCCCC2)cc1	i	i	i	i	i	i
Cc1ccc(C(=O)NCC(=O)OCC(=O)Nc2cc(S(=O)(=O)N3CCOCC3)ccc2Cl)s1	nt	nt	nt	i	nt	nt
CN(CC(=O)Nc1ccccc1C(F)(F)F)C(=O)c1ccccc1Sc1ccccc1C#N	nt	nt	nt	-9.2	nt	nt
Cc1ccc(S(=O)(=O)N2CCN=C2SCc2ccc(Cl)c(Cl)c2)cc1	i	i	i	i	i	i
COc1ccc(CCN2CC34C=CC(O3)C(C(=O)NCc3ccccc3Cl)C4C2=O)cc1OC (stereo not drawn)	i	i	i	i	4.7	i
CC1CCCN(C(=O)c2nn(C)c3c2CS(=O)(=O)c2ccccc2-3)C1 (stereo not drawn)	i	i	i	i	i	i
Cc1cccc(NC(=O)CSc2ncnc3sc(C)c(C)c23)n1	i	i	i	i	i	i
